Source: PubChem BioAssay AID588731 (Vanderbilt Specialized Chemistry Center, 2011)
Activity calls are given as the source filed them.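 The calls were made as follows: active = compounds shifting agonist potency at least twofold either way, or pushing peak agonist response below 75% or above 125%; inactive = the rest.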

Target: Metabotropic glutamate receptor 7 (Rattus norvegicus) (UniProt P35400)
Assay: rat mGlu7 allosteric modulation, L-AP4 curve shift, profiling panel, selectivity assay for mGlu5 PAM project, thallium flux, HEK/GIRK cells (AID 588731)
Details: L-AP4 CRC shift, at 10 µM; for Emax: measured here: L-AP4 max response with compound
In short: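 Test system – HEK cells with GIRK channels expressing rat mGlu7 receptor · Compound dosing – single test compound concentration of 10 µM final · Signal – GIRK thallium flux fluorescence · Timing – dye load 45 min, 37 °C, agonist at 142 s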

Metabotropic glutamate receptor 7 (Rattus norvegicus), sequence (P35400 whole entry, looked up): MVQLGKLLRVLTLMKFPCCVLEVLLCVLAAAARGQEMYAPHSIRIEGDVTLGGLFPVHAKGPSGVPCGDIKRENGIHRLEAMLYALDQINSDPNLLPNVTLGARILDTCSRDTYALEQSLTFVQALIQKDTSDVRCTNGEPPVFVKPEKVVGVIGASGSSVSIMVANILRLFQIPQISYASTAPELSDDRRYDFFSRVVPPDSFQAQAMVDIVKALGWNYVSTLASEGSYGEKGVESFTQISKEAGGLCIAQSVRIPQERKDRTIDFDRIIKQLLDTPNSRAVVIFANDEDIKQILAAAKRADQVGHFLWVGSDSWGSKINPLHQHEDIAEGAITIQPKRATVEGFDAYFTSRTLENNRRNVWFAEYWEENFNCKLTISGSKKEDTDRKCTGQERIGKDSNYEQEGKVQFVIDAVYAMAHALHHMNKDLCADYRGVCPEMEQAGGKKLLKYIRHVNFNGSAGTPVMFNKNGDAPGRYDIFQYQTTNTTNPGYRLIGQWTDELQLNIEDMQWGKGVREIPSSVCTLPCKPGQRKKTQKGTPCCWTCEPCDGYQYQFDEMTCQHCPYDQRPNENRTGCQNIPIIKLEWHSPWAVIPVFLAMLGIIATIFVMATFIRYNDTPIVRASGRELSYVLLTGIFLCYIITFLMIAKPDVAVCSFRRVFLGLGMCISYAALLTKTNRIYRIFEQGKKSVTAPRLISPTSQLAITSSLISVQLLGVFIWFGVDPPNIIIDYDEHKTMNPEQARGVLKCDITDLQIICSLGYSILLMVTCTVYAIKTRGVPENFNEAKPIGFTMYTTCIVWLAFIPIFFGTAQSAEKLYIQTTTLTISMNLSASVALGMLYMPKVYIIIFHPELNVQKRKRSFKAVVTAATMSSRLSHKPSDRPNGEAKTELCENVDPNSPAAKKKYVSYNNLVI

| Compound | fold shift | Emax [%] |
| --- | --- | --- |
| C[C@@H](NC(=O)c1ccc(C#Cc2cccc(F)c2)cn1)C(C)(C)O | 1.04 (inactive) | 92 |
| CC1(NC(=O)c2ccc(C#Cc3cccc(F)c3)cn2)COC1 | 0.77 (inactive) | 92.3 |
